The record followed here is paper PMC8519014 (Journal of pharmaceutical and biomedical analysis, 2017).

The nature of this data set: Mice pharmacokinetic study after oral administration of a mixture of 11 TKIs. It counts as in vivo, FVB wild-type mice. Conditions: for concentration at 15 min / concentration at 30 min / concentration at 45 min / concentration at 60 min / concentration at 120 min / concentration at 240 min / Cmax / Tmax / AUC(0-t): 1 mg/kg; for Tmax: oral gavage 1 mg/kg each as a mixture of 11 TKIs, FVB wild-type mice, blood, n = 4. The method in brief: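 Male FVB mice (25–30 g, 10–12 weeks) fasted overnight with water, then oral gavage of an 11-TKI cassette in oral suspension vehicle (0.06 mg/ml each), 1 mg/kg. Tail-tip blood (~15 μl, heparinized) taken at 15–1440 min (nine points). Quantified by UHPLC BEH C18–ESI triple-quadrupole MS/MS against blank-blood calibrants (acetonitrile/testosterone IS precipitation). Non-compartmental parameters, n = 4.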

Where [1] appears, read: male, FVB wild-type, mouse, whole blood, po.
Where [2] appears, read: male, FVB wild-type, mouse, whole blood, po, Tmax.

Where a name gives a salt, the structure may show the parent alone.

On to `CN(C)C/C=C/C(=O)Nc1cc2c(Nc3ccc(F)c(Cl)c3)ncnc2cc1O[C@H]1CCOC1` [Afatinib, afatinib], for which, where the note is “oral 1 mg/kg as mixture of 11 TKIs, mice”, the “Detection in blood after oral dosing” value is “not detected”.

Take `CNC(=O)c1ccccc1Sc1ccc2c(/C=C/c3ccccn3)n[nH]c2c1` [Axitinib, axitinib]: under setting [1], the concentration at 15 min came out at 51.7 ± 40 ng/mL, the concentration at 30 min came out at 42.7 ± 19.3 ng/mL, the concentration at 45 min came to 46.1 ± 39.6 ng/mL and the concentration at 60 min came out at 34.2 ± 37.3 ng/mL. Under setting [1], the concentration at 120 min was 11.1 ± 16.4 ng/mL and the concentration at 240 min turned out to be 4.8 ± 26.8 ng/mL.

For the molecule `Cc1nc(Nc2ncc(C(=O)Nc3c(C)cccc3Cl)s2)cc(N2CCN(CCO)CC2)n1` [Dasatinib, dasatinib], under setting [1], the concentration at 15 min was 9.1 ± 18.2 ng/mL, the concentration at 30 min is 21.5 ± 19.2 ng/mL, the concentration at 45 min worked out at 34.3 ± 41.6 ng/mL and the concentration at 60 min was found to be 24.8 ± 49.7 ng/mL. Under setting [1], the concentration at 120 min was determined as 18.4 ± 23.1 ng/mL and the concentration at 240 min was found to be 10.1 ± 20.2 ng/mL.

As a reminder, the Cmax is the peak of the concentration-time curve. What is called Tmax is the time at which the peak concentration occurs. For the molecule `C#Cc1cccc(Nc2ncnc3cc(OCCOC)c(OCCOC)cc23)c1` [Erlotinib, erlotinib hydrochloride], under setting [1], the Cmax came to 147 ± 62.2 ng/mL, the concentration at 15 min was 147 ± 62.2 ng/mL, the concentration at 30 min stood at 124 ± 45 ng/mL and the concentration at 45 min turned out to be 120 ± 97.6 ng/mL. Besides, under setting [1], the concentration at 60 min is 87.6 ± 87.6 ng/mL, the concentration at 120 min was determined as 23 ± 37.7 ng/mL and the concentration at 240 min stood at 14.4 ± 24.9 ng/mL. Under setting [2], the time to peak (Tmax) was 0.25 h.

Consider `COc1cc2ncnc(Nc3ccc(F)c(Cl)c3)c2cc1OCCCN1CCOCC1` [Gefitinib, gefitinib], for which, under setting [1], the concentration at 15 min amounted to 24.7 ± 22 ng/mL, the concentration at 30 min turned out to be 32.4 ± 28.1 ng/mL, the concentration at 45 min amounted to 36.7 ± 41.5 ng/mL and the concentration at 60 min amounted to 33.2 ± 42.7 ng/mL. For the same molecule, under setting [1], the concentration at 120 min is 21.8 ± 25.5 ng/mL and the concentration at 240 min turned out to be 32.7 ± 26.3 ng/mL.

Take `Cc1ccc(NC(=O)c2ccc(CN3CCN(C)CC3)cc2)cc1Nc1nccc(-c2cccnc2)n1` [Imatinib]: under setting [1], the concentration at 15 min worked out at 53.1 ± 20.1 ng/mL, the concentration at 30 min amounted to 55.7 ± 28.6 ng/mL, the concentration at 45 min was 68.8 ± 63.8 ng/mL and the concentration at 60 min worked out at 48.1 ± 56.9 ng/mL. Also, under setting [1], the concentration at 120 min was 19.9 ± 19 ng/mL and the concentration at 240 min turned out to be 11.1 ± 19.2 ng/mL.

Take `CS(=O)(=O)CCNCc1ccc(-c2ccc3ncnc(Nc4ccc(OCc5cccc(F)c5)c(Cl)c4)c3c2)o1` [Lapatinib, lapatinib]: under setting [1], the concentration at 15 min amounted to 8.8 ± 12.7 ng/mL, the concentration at 30 min is 16.3 ± 28.2 ng/mL, the concentration at 45 min turned out to be 21.4 ± 25.6 ng/mL and the concentration at 60 min turned out to be 21.2 ± 25.7 ng/mL. Further, under setting [1], the concentration at 120 min is 20.1 ± 28.2 ng/mL and the concentration at 240 min turned out to be 18.1 ± 25.4 ng/mL.

For the molecule `Cc1cn(-c2cc(NC(=O)c3ccc(C)c(Nc4nccc(-c5cccnc5)n4)c3)cc(C(F)(F)F)c2)cn1` [Nilotinib, nilotinib], under setting [1], the concentration at 15 min came out at 62.1 ± 32.8 ng/mL, the concentration at 30 min is 59.1 ± 31.4 ng/mL, the concentration at 45 min worked out at 69 ± 37.2 ng/mL and the concentration at 60 min worked out at 68.8 ± 26.8 ng/mL. Under setting [1], the concentration at 120 min worked out at 67.3 ± 64.3 ng/mL and the concentration at 240 min was 34.6 ± 33.1 ng/mL.

Usually AUC(0-t) stands for exposure summed from dosing to a finite time, without extrapolation to infinity. With `Cc1ccc(Nc2nccc(N(C)c3ccc4c(C)n(C)nc4c3)n2)cc1S(N)(=O)=O` [Pazopanib, pazopanib hydrochloride], the Tmax came to 1.62 ± 1.11 h. Under setting [1], the area under the curve AUC(0-t) was 4150 ng·h/mL and the Cmax stood at 717 ± 206 ng/mL. The Tmax under setting [2] was ~1.62 h. Besides, the “Systemic exposure (AUC) relative to sorafenib” value (pazopanib AUC versus sorafenib AUC, oral 1 mg/kg as mixture of 11 TKIs, mice) is on record as 7.5 times.

For `CNC(=O)c1cc(Oc2ccc(NC(=O)Nc3ccc(Cl)c(C(F)(F)F)c3)cc2)ccn1` [Sorafenib, sorafenib tosylate], under setting [1], the AUC(0-t) is 558 ng·h/mL and the Cmax was found to be 154 ± 30.4 ng/mL. The Tmax under setting [2] was 1 h.

In the case of `CCN(CC)CCNC(=O)c1c(C)[nH]c(/C=C2\C(=O)Nc3ccc(F)cc32)c1C` [Sunitinib, sunitinib malate], under setting [1], the concentration at 15 min was determined as 9.4 ± 12.1 ng/mL, the concentration at 30 min was determined as 18.4 ± 10.6 ng/mL, the concentration at 45 min was 22.8 ± 18.9 ng/mL and the concentration at 60 min was 12.7 ± 20 ng/mL. Under setting [1], the concentration at 120 min is 14.7 ± 15.8 ng/mL.
